Experiments:
[1] = biological target: 11-beta-hydroxysteroid dehydrogenase 1 (Homo sapiens) (UniProt P28845); experiment: Inhibition of human 11beta-HSD1 expressed in HEK293 cells at 10 uM by scintillation proximity assay; format: cell-based
Summary of the method: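 Cell-based scintillation proximity assay in HEK293 cells stably transfected with full-length human hsd11b1, grown in DMEM. Compounds were added at 1% final DMSO with 20 nM tritiated cortisone (final), 2 h at 37 °C. Medium was mixed with anti-mouse YSi SPA beads and anti-cortisol antibody in Tris-HCl pH 7.0 buffer, 2 h at room temperature. Inhibition was calculated against an uninhibited control.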

Rattus norvegicus [2] = experiment: Antidiabetic effect in streptozo-nicotinamide rat model of diabetes assessed as change in blood glucose level at 100 mg/kg, po after 1 hr relative to control; format: functional
Summary of the method: (§1)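 Type 2 diabetes was induced in overnight-fasted rats with i.p. streptozotocin 65 mg/kg, given 15 min after i.p. nicotinamide 110 mg/kg. Rats with glucose above 250 mg/dL at 72 h were used, n = 5 per group. Compounds were suspended in 1% Tween 80 and given orally. Controls received vehicle; glibenclamide 5 mg/kg was the reference. Caudal-vein glucose was read by glucose-oxidase glucometer at 0, 1, 3, 5 and 7 h.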

Rattus norvegicus [3] = experiment: Antidiabetic effect in streptozo-nicotinamide rat model of diabetes assessed as change in blood glucose level at 100 mg/kg, po after 7 hrs relative to control; format: functional; summary of the method: as §1
Rattus norvegicus [4] = experiment: Antidiabetic effect in streptozo-nicotinamide rat model of diabetes assessed as change in blood glucose level at 100 mg/kg, po after 3 hrs relative to control; format: functional; summary of the method: as §1
Rattus norvegicus [5] = experiment: Antidiabetic effect in streptozo-nicotinamide rat model of diabetes assessed as change in blood glucose level at 100 mg/kg, po after 5 hrs relative to control; format: functional; summary of the method: as §1

Sequence of 11-beta-hydroxysteroid dehydrogenase 1 (Homo sapiens) (P28845 whole entry, looked up): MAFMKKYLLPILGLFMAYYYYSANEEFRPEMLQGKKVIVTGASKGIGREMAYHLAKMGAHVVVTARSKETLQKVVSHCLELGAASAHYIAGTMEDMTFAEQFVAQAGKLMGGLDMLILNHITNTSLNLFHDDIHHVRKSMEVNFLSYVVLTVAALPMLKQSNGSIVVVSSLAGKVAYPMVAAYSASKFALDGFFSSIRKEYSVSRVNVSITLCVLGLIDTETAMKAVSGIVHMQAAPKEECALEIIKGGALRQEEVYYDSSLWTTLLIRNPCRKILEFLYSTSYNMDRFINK

SMILES | inhibition [1] | Activity (Rattus norvegicus [2]) | Activity (Rattus norvegicus [3]) | Activity (Rattus norvegicus [4]) | Activity (Rattus norvegicus [5])
CCOc1ccc2nc(NS(=O)(=O)c3ccc(C)cc3)sc2c1 | 16.4% |  |  |  | 
COc1ccc(Cl)cc1C(=O)NCCc1ccc(S(=O)(=O)NC(=O)NC2CCCCC2)cc1 [GLYBURIDE] |  | 78% | 55.4% | 32.6% | 51.5%
Cc1ccc2nc(NS(=O)(=O)c3ccc(Cl)cc3)sc2c1 | 27.2% | 34% | 21.4% | 36.1% | 12.2%
CCOc1ccc2nc(NS(=O)(=O)c3ccc([N+](=O)[O-])cc3)sc2c1 | 15.5% |  |  |  | 
CC(=O)Nc1ccc(S(=O)(=O)Nc2nc3ccc([N+](=O)[O-])cc3s2)cc1 | 7.69% | 37.2% | 30% | 11.8% | 4%

Second part, led by results:

inhibition [1] | SMILES | Activity (Rattus norvegicus [2]) | Activity (Rattus norvegicus [3]) | Activity (Rattus norvegicus [4]) | Activity (Rattus norvegicus [5])
11.1% | Cc1ccc2nc(NS(=O)(=O)c3ccc([N+](=O)[O-])cc3)sc2c1 |  |  |  | 
53.3% | COc1ccc2nc(NS(=O)(=O)c3ccc([N+](=O)[O-])cc3)sc2c1 | 69.7% | 27.8% | 42.5% | 18.1%
37.6% | COc1ccc2nc(NS(=O)(=O)c3ccccc3)sc2c1 | 78.1% | 53.2% | 62.9% | 31.5%
25.6% | COc1ccc(S(=O)(=O)Nc2nc3ccc([N+](=O)[O-])cc3s2)cc1 | 77.1% | 29% | 49% | 19.1%

Reference: ChEMBL document CHEMBL1145630, “Antidiabetic activity of N-(6-substituted-1,3-benzothiazol-2-yl)benzenesulfonamides” (2008)
